According to ChEMBL document CHEMBL5247578, “Effective synthesis of benzimidazoles-imidazo[1,2-a]pyrazine conjugates: A comparative study of mono-and bis-benzimidazoles for antitumor activity” (Eur J Med Chem, 2019):

Assays:
[1] = test system: HL-60; assay: Antiproliferative activity against human HL-60 cells assessed as cell growth inhibition by measuring lethal concentration incubated for 48 hrs by sulforhodamine B assay; type: functional; settings: read-out: LC50 (the source's name)
[2] = test system: MCF7; assay: Growth inhibition against human MCF7 cells incubated for 48 hrs by sulforhodamine B assay; type: functional
[3] = test system: M14; assay: Antiproliferative activity against human M14 cells assessed as cell growth at 0.00000001 M incubated for 48 hrs by SRB assay relative to control; type: functional; settings: dose 10 nM, read-out: Activity
[4] = test system: MDA-MB-468; assay: Antiproliferative activity against human MDA-MB-468 cells assessed as cell growth at 0.0001 M incubated for 48 hrs by SRB assay relative to control; type: functional; settings: read-out: Activity
[5] = test system: OVCAR-5; assay: Antiproliferative activity against human OVCAR-5 cells assessed as cell growth at 0.000001 M incubated for 48 hrs by SRB assay relative to control; type: functional; settings: read-out: Activity
[6] = test system: CAKI-1; assay: Growth inhibition against human CAKI-1 cells assessed as total growth inhibitory concentration incubated for 48 hrs by sulforhodamine B assay; type: functional
[7] = test system: T47D; assay: Antiproliferative activity against human T47D cells assessed as cell growth inhibition by measuring lethal concentration incubated for 48 hrs by sulforhodamine B assay; type: functional; settings: read-out: LC50 (the source's name)
Method in brief: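 NCI-60 five-dose screen (10^-4 to 10^-8 M, 10-fold dilutions; DMSO stocks). Cells in RPMI 1640 with 5% FBS and 2 mM L-glutamine, preincubated 24 h, then exposed 48 h at 37 °C, 5% CO2. Fixed with cold TCA, stained with 0.4% SRB, absorbance read at 515 nm. Time-zero plates used as reference. LC50 taken from [(Ti-Tz)/Tz]×100 […].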

[8] = test system: HOP-62; assay: Antiproliferative activity against human HOP-62 cells assessed as cell growth at 0.000001 M incubated for 48 hrs by SRB assay relative to control; type: functional; settings: read-out: Activity
Method in brief: (§1)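 NCI-60 five-dose screen (10^-4 to 10^-8 M). Cells grown in RPMI 1640 with 5% FBS and 2 mM L-glutamine, plated at 5,000-40,000 cells/well and preincubated 24 h. Drug given from DMSO stock, then 48 h at 37 °C, 5% CO2. For adherent lines, cells fixed with cold TCA, SRB-stained and read at 515 nm. Percent growth taken against time-zero and untreated control.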

[9] = test system: SN12C; assay: Antiproliferative activity against human SN12C cells assessed as cell growth inhibition by measuring lethal concentration incubated for 48 hrs by sulforhodamine B assay; type: functional; settings: read-out: LC50 (the source's name)
[10] = test system: SR; assay: Antiproliferative activity against human SR cells assessed as cell growth at 0.00000001 M incubated for 48 hrs by SRB assay relative to control; type: functional; settings: dose 10 nM, read-out: Activity
[11] = test system: NCI-H460; assay: Antiproliferative activity against human NCI-H460 cells assessed as cell growth at 0.0001 M incubated for 48 hrs by SRB assay relative to control; type: functional; settings: read-out: Activity
[12] = test system: BT-549; assay: Antiproliferative activity against human BT-549 cells assessed as cell growth at 0.00001 M incubated for 48 hrs by SRB assay relative to control; type: functional; settings: read-out: Activity
Method in brief: (§2)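 NCI-60 five-dose screen over 10^-4–10^-8 M (10-fold dilutions). Cells grown in RPMI 1640 with 5% FBS and 2 mM L-glutamine, seeded at 5,000–40,000 cells/well and preincubated 24 h. Drug from DMSO stock, 48 h at 37 °C, 5% CO2. Adherent cells TCA-fixed and stained with 0.4% SRB; A515 read. Percent growth = (Ti−Tz)/(C−Tz)×100, or (Ti−Tz)/Tz×100 when Ti<Tz.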

[13] = test system: OVCAR-3; assay: Antiproliferative activity against human OVCAR-3 cells assessed as cell growth at 0.000001 M incubated for 48 hrs by SRB assay relative to control; type: functional; settings: read-out: Activity
[14] = test system: A498; assay: Antiproliferative activity against human A498 cells assessed as cell growth at 0.00000001 M incubated for 48 hrs by SRB assay relative to control; type: functional; settings: dose 10 nM, read-out: Activity; method in brief: as §2
[15] = test system: U-251; assay: Antiproliferative activity against human U-251 cells assessed as cell growth at 0.00000001 M incubated for 48 hrs by SRB assay relative to control; type: functional; settings: dose 10 nM, read-out: Activity
[16] = test system: NCI-H460; assay: Growth inhibition against human NCI-H460 cells assessed as total growth inhibitory concentration incubated for 48 hrs by sulforhodamine B assay; type: functional
[17] = test system: SK-MEL-28; assay: Antiproliferative activity against human SK-MEL-28 cells assessed as cell growth inhibition by measuring lethal concentration incubated for 48 hrs by sulforhodamine B assay; type: functional; settings: read-out: LC50 (the source's name)
[18] = test system: HT-29; assay: Antiproliferative activity against human HT-29 cells assessed as cell growth at 0.00000001 M incubated for 48 hrs by SRB assay relative to control; type: functional; settings: dose 10 nM, read-out: Activity; method in brief: as §1
[19] = test system: SF-268; assay: Growth inhibition against human SF-268 cells assessed as total growth inhibitory concentration incubated for 48 hrs by sulforhodamine B assay; type: functional
[20] = test system: COLO 205; assay: Antiproliferative activity against human COLO 205 cells assessed as cell growth at 0.0001 M incubated for 48 hrs by SRB assay relative to control; type: functional; settings: read-out: Activity; method in brief: as §2
[21] = test system: HT-29; assay: Antiproliferative activity against human HT-29 cells assessed as cell growth at 0.000001 M incubated for 48 hrs by SRB assay relative to control; type: functional; settings: read-out: Activity; method in brief: as §1
[22] = test system: UO-31; assay: Antiproliferative activity against human UO-31 cells assessed as cell growth at 0.000001 M incubated for 48 hrs by SRB assay relative to control; type: functional; settings: read-out: Activity
[23] = test system: HOP-92; assay: Antiproliferative activity against human HOP-92 cells assessed as cell growth at 0.0001 M incubated for 48 hrs by SRB assay relative to control; type: functional; settings: read-out: Activity; method in brief: as §1
[24] = test system: A549; assay: Growth inhibition against human A549 cells incubated for 48 hrs by sulforhodamine B assay; type: functional
[25] = test system: Malme-3M; assay: Antiproliferative activity against human Malme-3M cells assessed as cell growth at 0.00001 M incubated for 48 hrs by SRB assay relative to control; type: functional; settings: read-out: Activity
[26] = test system: NCI-H522; assay: Antiproliferative activity against human NCI-H522 cells assessed as cell growth inhibition by measuring lethal concentration incubated for 48 hrs by sulforhodamine B assay; type: functional; settings: read-out: LC50 (the source's name)
[27] = test system: OVCAR-5; assay: Antiproliferative activity against human OVCAR-5 cells assessed as cell growth at 0.0000001 M incubated for 48 hrs by SRB assay relative to control; type: functional; settings: dose 100 nM, read-out: Activity
[28] = test system: CCRF-CEM; assay: Growth inhibition against human CCRF-CEM cells assessed as total growth inhibitory concentration incubated for 48 hrs by sulforhodamine B assay; type: functional
[29] = test system: ACHN; assay: Growth inhibition against human ACHN cells incubated for 48 hrs by sulforhodamine B assay; type: functional
[30] = test system: HEK293; assay: Cytotoxicity against human HEK293 cells assessed as reduction in cell viability at 0.000001 M incubated for 48 hrs by MTT colorimetric assay relative to control; type: toxicity, cell-based; settings: hek293, 48 h, 1 µM
[31] = test system: SF-295; assay: Growth inhibition against human SF-295 cells incubated for 48 hrs by sulforhodamine B assay; type: functional
[32] = target: Albumin (Bos taurus, UniProt P02769); assay: Binding affinity to bovine serum albumin assessed as binding constant by Benesi-Hildebrand equation based UV-vis spectrophotometric method; settings: cattle
[33] = test system: UACC-257; assay: Antiproliferative activity against human UACC-257 cells assessed as cell growth at 0.0001 M incubated for 48 hrs by SRB assay relative to control; type: functional; settings: read-out: Activity

Albumin, sequence (P02769 whole entry): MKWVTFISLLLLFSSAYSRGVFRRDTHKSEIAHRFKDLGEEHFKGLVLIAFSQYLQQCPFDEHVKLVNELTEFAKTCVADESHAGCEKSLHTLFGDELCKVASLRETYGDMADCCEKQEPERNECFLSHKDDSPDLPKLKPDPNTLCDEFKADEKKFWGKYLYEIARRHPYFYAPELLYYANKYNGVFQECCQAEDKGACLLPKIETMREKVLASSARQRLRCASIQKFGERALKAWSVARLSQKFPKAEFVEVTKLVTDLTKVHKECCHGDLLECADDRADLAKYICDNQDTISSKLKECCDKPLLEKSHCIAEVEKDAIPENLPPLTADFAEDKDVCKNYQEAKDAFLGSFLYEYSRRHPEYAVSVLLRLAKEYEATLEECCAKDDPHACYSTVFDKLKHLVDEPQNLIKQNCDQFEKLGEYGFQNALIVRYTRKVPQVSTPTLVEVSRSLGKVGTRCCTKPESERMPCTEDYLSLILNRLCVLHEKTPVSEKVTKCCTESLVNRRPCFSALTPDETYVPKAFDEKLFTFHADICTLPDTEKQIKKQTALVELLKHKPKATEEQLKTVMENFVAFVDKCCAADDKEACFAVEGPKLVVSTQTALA

SMILES | CC50 [1] [µM] | GI50 [2] [µM] | growth at 0.01 µM [3] [%] | growth at 100 µM [4] [%] | growth at 1 µM [5] [%] | TGI [6] [µM] | CC50 [7] [µM] | growth at 1 µM [8] [%] | CC50 [9] [µM] | growth at 0.01 µM [10] [%] | growth at 100 µM [11] [%] | growth at 10 µM [12] [%] | growth at 1 µM [13] [%] | growth at 0.01 µM [14] [%] | growth at 0.01 µM [15] [%] | TGI [16] [µM] | CC50 [17] [µM] | growth at 0.01 µM [18] [%] | TGI [19] [µM] | growth at 100 µM [20] [%] | other results
c1ccc(Cn2cnc3ccc(-c4nc(-c5ccc6c(c5)ncn6C5CCCCC5)cn5ccnc45)cc32)cc1 | > 100 | 2.72 | 87 | -7 | 89 | > 100 | > 100 | 82 | > 100 | 98 | -24 | -82 | 94 | 95 | 98 | 5.66 | > 100 | 99 | > 100 | -39 | growth at 1 µM [21]: 88%; growth at 1 µM [22]: 78%; growth at 100 µM [23]: -80%; GI50 [24]: 2.33 µM; growth at 10 µM [25]: -10%; CC50 [26]: > 100 µM; growth at 0.1 µM [27]: 89%; TGI [28]: > 100 µM; GI50 [29]: 3.08 µM; Activity [30]: 14.11%; GI50 [31]: 1.42 µM; Kb [32]: 2.65 10^4/M; growth at 100 µM [33]: -27%
COc1ccc(-c2cn3ccnc3c(-c3ccc4ncn(C5CCCCC5)c4c3)n2)cc1 | > 100 | 0.64 | 99 | 10 | 75 | > 100 | > 100 | 52 | > 100 | 102 | 5 | -18 | 19 | 100 | 102 | > 100 | > 100 | 94 | > 100 | -5 | growth at 1 µM [21]: 20%; growth at 1 µM [22]: 55%; growth at 100 µM [23]: 9%; GI50 [24]: 1.83 µM; growth at 10 µM [25]: 51%; CC50 [26]: > 100 µM; growth at 0.1 µM [27]: 90%; TGI [28]: > 100 µM; GI50 [29]: 0.692 µM; Activity [30]: 15.07%; GI50 [31]: 0.361 µM; Kb [32]: 1.95 10^5/M; growth at 100 µM [33]: 55%
